Source: ChEMBL document CHEMBL1649097, “Kinase inhibition by deoxy analogues of the resorcylic lactone L-783277” (ACS Med Chem Lett, 2011)

Columns and labels:
[1] = biological target: ALK tyrosine kinase receptor (Homo sapiens, UniProt Q9UM73); experiment: Inhibition of ALK by TR-FRET based LanthaScreen assay
In short: (§1)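 TR-FRET LanthaScreen kinase assay with phosphorylation of a substrate; FGFR3 used as the K651E mutant. IC50 derived from two independent experiments; for some compounds, ALK and cKIT values are averages ± SDs of three independent experiments.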

[2] = biological target: Mitogen-activated protein kinase 1 (Homo sapiens, UniProt P28482); experiment: Inhibition of ERK2 by Caliper mobility shift assay
In short: (§2)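 Caliper mobility shift kinase assay with phosphorylation of a substrate; IC50 derived from two independent experiments.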

Ephrin type-B receptor 4 = biological target: T1, Ephrin type-B receptor 4 (Homo sapiens, UniProt P54760); experiment: Inhibition of EPHB4 by TR-FRET based LanthaScreen assay
T1 sequence (P54760 whole entry): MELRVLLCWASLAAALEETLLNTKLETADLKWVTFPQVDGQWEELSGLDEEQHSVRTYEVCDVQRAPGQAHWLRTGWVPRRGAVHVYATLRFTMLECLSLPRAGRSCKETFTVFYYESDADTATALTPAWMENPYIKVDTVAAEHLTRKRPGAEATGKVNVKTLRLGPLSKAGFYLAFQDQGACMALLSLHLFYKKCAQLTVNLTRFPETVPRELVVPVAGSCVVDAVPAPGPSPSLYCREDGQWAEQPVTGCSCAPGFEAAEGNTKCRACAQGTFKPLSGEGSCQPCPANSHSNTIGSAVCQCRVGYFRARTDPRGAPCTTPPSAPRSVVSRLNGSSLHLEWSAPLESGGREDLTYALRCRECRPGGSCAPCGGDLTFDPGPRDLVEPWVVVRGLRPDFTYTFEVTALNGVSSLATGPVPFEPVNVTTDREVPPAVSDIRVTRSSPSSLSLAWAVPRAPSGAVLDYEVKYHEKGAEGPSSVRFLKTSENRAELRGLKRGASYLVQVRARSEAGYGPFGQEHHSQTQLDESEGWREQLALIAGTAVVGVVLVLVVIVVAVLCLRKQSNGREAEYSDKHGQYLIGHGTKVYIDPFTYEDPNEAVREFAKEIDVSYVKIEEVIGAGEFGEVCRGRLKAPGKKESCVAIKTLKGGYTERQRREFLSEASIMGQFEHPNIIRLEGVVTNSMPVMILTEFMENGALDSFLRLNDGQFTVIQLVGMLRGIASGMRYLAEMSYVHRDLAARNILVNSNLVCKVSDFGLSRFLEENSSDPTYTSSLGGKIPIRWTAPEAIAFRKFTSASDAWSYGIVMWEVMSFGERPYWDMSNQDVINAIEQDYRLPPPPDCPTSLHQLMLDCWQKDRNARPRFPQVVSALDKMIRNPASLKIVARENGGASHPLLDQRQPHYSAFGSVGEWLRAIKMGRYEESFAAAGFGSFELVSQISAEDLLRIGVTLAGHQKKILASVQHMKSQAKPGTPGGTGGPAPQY
In short: (§3)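 LanthaScreen TR-FRET kinase format, run per the group's earlier protocol. IC50 from two independent experiments; for some compounds, PDGFRα and VEGFR2 values are means ± SD of three independent runs. The FGFR3 used was the K651E mutant.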

[3] = biological target: Mast/stem cell growth factor receptor Kit (Homo sapiens, UniProt P10721); experiment: Inhibition of cKIT by TR-FRET based LanthaScreen assay; in short: as §1
[4] = biological target: Tyrosine-protein kinase Lck (Homo sapiens, UniProt P06239); experiment: Inhibition of LCK by TR-FRET based LanthaScreen assay
[5] = biological target: MAP kinase-interacting serine/threonine-protein kinase 2 (Homo sapiens, UniProt Q9HBH9); experiment: Inhibition of MNK2 by TR-FRET based LanthaScreen assay; in short: as §1
[6] = biological target: Platelet-derived growth factor receptor alpha (Homo sapiens, UniProt P16234, V561D); experiment: Inhibition of PDGFRalpha V561D mutant by TR-FRET based LanthaScreen assay; in short: as §3
Sequence of Platelet-derived growth factor receptor alpha (P16234 24-1089 V561D limits assumed): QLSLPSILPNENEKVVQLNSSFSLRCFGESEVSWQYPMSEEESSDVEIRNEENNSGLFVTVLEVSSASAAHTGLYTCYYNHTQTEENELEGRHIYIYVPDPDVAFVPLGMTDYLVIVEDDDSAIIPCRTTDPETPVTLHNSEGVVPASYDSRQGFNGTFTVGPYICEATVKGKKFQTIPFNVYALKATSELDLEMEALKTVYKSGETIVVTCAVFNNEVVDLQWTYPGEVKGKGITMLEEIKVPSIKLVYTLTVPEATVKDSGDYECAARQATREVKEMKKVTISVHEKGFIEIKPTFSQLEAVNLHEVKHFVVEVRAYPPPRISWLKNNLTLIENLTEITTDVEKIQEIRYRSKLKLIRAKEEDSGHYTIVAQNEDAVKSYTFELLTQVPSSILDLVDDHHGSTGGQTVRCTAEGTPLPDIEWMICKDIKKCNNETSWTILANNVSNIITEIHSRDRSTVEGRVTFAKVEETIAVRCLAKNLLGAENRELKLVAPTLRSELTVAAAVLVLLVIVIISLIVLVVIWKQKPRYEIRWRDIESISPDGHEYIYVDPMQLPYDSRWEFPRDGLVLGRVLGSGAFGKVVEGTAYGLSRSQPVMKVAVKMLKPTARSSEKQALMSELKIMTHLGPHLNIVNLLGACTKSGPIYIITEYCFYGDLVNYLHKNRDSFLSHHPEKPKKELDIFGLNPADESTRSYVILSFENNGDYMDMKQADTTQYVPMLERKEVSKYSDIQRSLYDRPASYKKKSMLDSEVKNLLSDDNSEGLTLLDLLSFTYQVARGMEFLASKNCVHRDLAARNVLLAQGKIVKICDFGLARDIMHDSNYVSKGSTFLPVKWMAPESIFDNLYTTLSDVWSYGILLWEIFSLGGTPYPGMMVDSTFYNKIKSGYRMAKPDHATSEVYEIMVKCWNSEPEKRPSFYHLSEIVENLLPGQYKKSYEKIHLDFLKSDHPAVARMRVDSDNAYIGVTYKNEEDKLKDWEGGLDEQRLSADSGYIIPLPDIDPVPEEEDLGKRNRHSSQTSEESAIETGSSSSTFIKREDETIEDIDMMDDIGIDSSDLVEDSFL

[7] = biological target: Proto-oncogene tyrosine-protein kinase receptor Ret (Homo sapiens, UniProt P07949); experiment: Inhibition of RET by TR-FRET based LanthaScreen assay; in short: as §3
Sequence of Proto-oncogene tyrosine-protein kinase receptor Ret (P07949 whole entry): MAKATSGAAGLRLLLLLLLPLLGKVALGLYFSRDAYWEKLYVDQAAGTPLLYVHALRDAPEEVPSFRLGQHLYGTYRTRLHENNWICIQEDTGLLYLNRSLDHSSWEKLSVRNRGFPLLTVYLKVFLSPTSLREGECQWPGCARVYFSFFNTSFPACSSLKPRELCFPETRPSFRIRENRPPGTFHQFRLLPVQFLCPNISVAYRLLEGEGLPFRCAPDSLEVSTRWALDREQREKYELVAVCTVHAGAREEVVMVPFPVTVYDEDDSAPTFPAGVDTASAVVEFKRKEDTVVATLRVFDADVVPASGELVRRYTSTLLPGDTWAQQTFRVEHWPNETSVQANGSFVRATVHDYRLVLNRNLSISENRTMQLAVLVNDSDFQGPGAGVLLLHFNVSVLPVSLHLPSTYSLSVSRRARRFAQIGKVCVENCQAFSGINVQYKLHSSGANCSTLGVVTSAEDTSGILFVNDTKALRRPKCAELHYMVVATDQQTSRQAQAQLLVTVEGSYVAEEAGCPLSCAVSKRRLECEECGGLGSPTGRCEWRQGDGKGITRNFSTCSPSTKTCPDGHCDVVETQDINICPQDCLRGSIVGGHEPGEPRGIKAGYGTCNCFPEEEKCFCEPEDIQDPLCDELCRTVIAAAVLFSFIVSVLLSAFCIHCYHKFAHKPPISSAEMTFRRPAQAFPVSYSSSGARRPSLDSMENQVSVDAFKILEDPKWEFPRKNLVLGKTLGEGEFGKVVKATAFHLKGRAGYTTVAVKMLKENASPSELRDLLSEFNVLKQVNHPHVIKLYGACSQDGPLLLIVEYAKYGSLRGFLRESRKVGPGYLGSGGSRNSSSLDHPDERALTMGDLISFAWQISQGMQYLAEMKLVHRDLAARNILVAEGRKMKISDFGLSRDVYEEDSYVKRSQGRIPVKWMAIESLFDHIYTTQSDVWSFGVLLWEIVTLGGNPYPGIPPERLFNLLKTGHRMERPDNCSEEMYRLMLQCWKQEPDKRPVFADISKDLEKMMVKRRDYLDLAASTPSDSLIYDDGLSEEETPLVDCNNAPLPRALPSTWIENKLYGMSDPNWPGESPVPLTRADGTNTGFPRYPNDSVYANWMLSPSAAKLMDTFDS

[8] = biological target: Non-receptor tyrosine-protein kinase TYK2 (Homo sapiens, UniProt P29597); experiment: Inhibition of TYK2 by TR-FRET based LanthaScreen assay; in short: as §3
[9] = biological target: T2, Vascular endothelial growth factor receptor 2 (Homo sapiens, UniProt P35968); experiment: Inhibition of VEGFR2 by TR-FRET based LanthaScreen assay; in short: as §3
T2 sequence (P35968 whole entry): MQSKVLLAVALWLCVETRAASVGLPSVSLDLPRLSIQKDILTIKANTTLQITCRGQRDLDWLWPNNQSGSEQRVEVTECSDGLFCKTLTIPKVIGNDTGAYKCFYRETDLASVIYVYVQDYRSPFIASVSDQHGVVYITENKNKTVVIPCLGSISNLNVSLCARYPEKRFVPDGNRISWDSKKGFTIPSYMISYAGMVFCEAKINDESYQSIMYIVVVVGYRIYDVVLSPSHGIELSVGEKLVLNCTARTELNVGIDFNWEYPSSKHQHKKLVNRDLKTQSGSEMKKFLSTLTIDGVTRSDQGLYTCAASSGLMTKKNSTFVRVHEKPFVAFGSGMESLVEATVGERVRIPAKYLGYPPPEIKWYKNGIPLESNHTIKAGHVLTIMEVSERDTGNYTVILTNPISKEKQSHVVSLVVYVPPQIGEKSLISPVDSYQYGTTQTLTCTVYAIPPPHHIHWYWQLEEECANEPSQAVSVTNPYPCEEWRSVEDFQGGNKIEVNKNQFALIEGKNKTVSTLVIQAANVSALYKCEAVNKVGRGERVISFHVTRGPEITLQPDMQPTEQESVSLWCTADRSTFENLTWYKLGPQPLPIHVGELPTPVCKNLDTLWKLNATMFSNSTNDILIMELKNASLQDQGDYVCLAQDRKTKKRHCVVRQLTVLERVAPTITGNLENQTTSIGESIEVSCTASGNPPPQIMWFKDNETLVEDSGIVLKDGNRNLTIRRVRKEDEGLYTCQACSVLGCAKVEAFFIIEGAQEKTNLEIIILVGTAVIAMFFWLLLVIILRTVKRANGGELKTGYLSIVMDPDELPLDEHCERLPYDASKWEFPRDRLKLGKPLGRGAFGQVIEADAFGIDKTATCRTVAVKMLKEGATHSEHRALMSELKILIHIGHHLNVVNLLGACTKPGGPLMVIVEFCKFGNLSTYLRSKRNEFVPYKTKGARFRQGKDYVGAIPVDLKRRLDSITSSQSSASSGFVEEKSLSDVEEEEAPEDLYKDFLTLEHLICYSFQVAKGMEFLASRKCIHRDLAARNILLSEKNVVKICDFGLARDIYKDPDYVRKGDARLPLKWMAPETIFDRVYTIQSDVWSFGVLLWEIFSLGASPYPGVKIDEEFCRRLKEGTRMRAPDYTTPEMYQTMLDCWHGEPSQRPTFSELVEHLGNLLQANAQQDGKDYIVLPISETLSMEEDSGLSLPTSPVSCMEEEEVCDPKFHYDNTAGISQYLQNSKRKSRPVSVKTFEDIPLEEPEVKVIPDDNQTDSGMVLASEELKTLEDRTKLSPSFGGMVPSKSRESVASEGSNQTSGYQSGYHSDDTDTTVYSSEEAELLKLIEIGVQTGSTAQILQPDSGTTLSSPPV

Aurora kinase A = Aurora kinase A (Homo sapiens, UniProt O14965); experiment: Inhibition of Aurora A kinase by Caliper mobility shift assay
In short: (§4)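 Caliper microfluidic mobility shift readout of substrate phosphorylation, run per the group's earlier kinase protocol. IC50 taken from two independent experiments.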

[10] = biological target: Tyrosine-protein kinase receptor UFO (Homo sapiens, UniProt P30530); experiment: Inhibition of Axl by TR-FRET based LanthaScreen assay; in short: as §3
[11] = biological target: Cyclin-dependent kinase 2 (Homo sapiens, UniProt P24941); experiment: Inhibition of CDK2A by Caliper mobility shift assay; in short: as §4
[12] = Inhibition of CDK4D1 by Caliper mobility shift assay; in short: as §2
[13] = biological target: Tyrosine-protein kinase ZAP-70 (Homo sapiens, UniProt P43403); experiment: Inhibition of ZAP70 by TR-FRET based LanthaScreen assay; in short: as §3
[14] = Inhibition of COT1 by Caliper mobility shift assay; in short: as §2
Ephrin type-A receptor 4 = Ephrin type-A receptor 4 (Homo sapiens, UniProt P54764); experiment: Inhibition of EPHA4 by TR-FRET based LanthaScreen assay; in short: as §3
[15] = biological target: Fibroblast growth factor receptor 3 (Homo sapiens, UniProt P22607); experiment: Inhibition of FGFR3 by TR-FRET based LanthaScreen assay; in short: as §3
[16] = biological target: Glycogen synthase kinase-3 beta (Homo sapiens, UniProt P49841); experiment: Inhibition of GSK3-beta by TR-FRET based LanthaScreen assay; in short: as §3
[17] = biological target: Receptor tyrosine-protein kinase erbB-2 (Homo sapiens, UniProt P04626); experiment: Inhibition of HER2 by TR-FRET based LanthaScreen assay; in short: as §3
[18] = biological target: Hepatocyte growth factor receptor (Homo sapiens, UniProt P08581); experiment: Inhibition of HGFR by TR-FRET based LanthaScreen assay; in short: as §3
[19] = biological target: Insulin-like growth factor 1 receptor (Homo sapiens, UniProt P08069); experiment: Inhibition of IGF1R by TR-FRET based LanthaScreen assay; in short: as §3
Insulin receptor = Insulin receptor (Homo sapiens, UniProt P06213); experiment: Inhibition of INSR by TR-FRET based LanthaScreen assay; in short: as §3
[20] = biological target: Tyrosine-protein kinase JAK1 (Homo sapiens, UniProt P23458); experiment: Inhibition of JAK1 by TR-FRET based LanthaScreen assay
[21] = biological target: Tyrosine-protein kinase JAK2 (Homo sapiens, UniProt O60674); experiment: Inhibition of JAK2 by TR-FRET based LanthaScreen assay
[22] = biological target: Tyrosine-protein kinase JAK3 (Homo sapiens, UniProt P52333); experiment: Inhibition of JAK3 by Caliper mobility shift assay; in short: as §4
[23] = Inhibition of PKAtau by TR-FRET based LanthaScreen assay; in short: as §1
[24] = biological target: Serine/threonine-protein kinase N1 (Homo sapiens, UniProt Q16512); experiment: Inhibition of PKN1 by Caliper mobility shift assay; in short: as §4
[25] = biological target: Serine/threonine-protein kinase N2 (Homo sapiens, UniProt Q16513); experiment: Inhibition of PKN2 by Caliper mobility shift assay; in short: as §4
[26] = biological target: Rho-associated protein kinase 2 (Homo sapiens, UniProt O75116); experiment: Inhibition of ROCK2 by Caliper mobility shift assay; in short: as §4
[27] = biological target: Tyrosine-protein kinase ABL1 (Homo sapiens, UniProt P00519, T315I); experiment: Inhibition of cABL T315I mutant by Caliper mobility shift assay; in short: as §4
[28] = biological target: Mitogen-activated protein kinase 14 (Homo sapiens, UniProt Q16539); experiment: Inhibition of p38alpha by Caliper mobility shift assay; in short: as §4
[29] = biological target: cAMP-dependent protein kinase catalytic subunit alpha (Homo sapiens, UniProt P17612); experiment: Inhibition of PKAalpha by TR-FRET LanthaScreen assay
[30] = biological target: Dual specificity mitogen-activated protein kinase kinase 2 (Homo sapiens, UniProt P36507); experiment: Inhibition of MEK2 by TR-FRET based LanthaScreen assay; in short: as §3
[31] = biological target: MAP kinase-activated protein kinase 5 (Homo sapiens, UniProt Q8IW41); experiment: Inhibition of MK5 by TR-FRET based LanthaScreen assay; in short: as §3
Plasma [32] = experiment: Metabolic stability in mouse plasma assessed as compound conversion to metabolite C7'-C8' E isomer; format: ADME, cell-free
Blood = experiment: Metabolic stability in mouse blood assessed as compound conversion to metabolite C7'-C8' E isomer; format: ADME, tissue-based
Plasma [33] = experiment: Metabolic stability in human plasma assessed as compound conversion to metabolite C7'-C8' E isomer at 55 uM after 20 mins at 37 degC; format: ADME, cell-free
[34] = biological target: Tyrosine-protein kinase BTK (Homo sapiens, UniProt Q06187); experiment: Inhibition of BTK by TR-FRET based LanthaScreen assay
[35] = biological target: T2, Vascular endothelial growth factor receptor 2; experiment: Inhibition of VEGFR2 autophosphorylation by cell based assay
[36] = Chemical stability in HEPES buffer assessed as compound isomerization at pH 7.0 to 7.5 for 24 hrs at 37 degC; format: physicochemical; details: read-out: Activity
In short: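 Compound incubated in HEPES buffer at pH 7.0−7.5 for 24 h at 37 °C; read-out is the percentage isomerization to the C7′-C8′ E isomer.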

Sequence of ALK tyrosine kinase receptor (Q9UM73 whole entry): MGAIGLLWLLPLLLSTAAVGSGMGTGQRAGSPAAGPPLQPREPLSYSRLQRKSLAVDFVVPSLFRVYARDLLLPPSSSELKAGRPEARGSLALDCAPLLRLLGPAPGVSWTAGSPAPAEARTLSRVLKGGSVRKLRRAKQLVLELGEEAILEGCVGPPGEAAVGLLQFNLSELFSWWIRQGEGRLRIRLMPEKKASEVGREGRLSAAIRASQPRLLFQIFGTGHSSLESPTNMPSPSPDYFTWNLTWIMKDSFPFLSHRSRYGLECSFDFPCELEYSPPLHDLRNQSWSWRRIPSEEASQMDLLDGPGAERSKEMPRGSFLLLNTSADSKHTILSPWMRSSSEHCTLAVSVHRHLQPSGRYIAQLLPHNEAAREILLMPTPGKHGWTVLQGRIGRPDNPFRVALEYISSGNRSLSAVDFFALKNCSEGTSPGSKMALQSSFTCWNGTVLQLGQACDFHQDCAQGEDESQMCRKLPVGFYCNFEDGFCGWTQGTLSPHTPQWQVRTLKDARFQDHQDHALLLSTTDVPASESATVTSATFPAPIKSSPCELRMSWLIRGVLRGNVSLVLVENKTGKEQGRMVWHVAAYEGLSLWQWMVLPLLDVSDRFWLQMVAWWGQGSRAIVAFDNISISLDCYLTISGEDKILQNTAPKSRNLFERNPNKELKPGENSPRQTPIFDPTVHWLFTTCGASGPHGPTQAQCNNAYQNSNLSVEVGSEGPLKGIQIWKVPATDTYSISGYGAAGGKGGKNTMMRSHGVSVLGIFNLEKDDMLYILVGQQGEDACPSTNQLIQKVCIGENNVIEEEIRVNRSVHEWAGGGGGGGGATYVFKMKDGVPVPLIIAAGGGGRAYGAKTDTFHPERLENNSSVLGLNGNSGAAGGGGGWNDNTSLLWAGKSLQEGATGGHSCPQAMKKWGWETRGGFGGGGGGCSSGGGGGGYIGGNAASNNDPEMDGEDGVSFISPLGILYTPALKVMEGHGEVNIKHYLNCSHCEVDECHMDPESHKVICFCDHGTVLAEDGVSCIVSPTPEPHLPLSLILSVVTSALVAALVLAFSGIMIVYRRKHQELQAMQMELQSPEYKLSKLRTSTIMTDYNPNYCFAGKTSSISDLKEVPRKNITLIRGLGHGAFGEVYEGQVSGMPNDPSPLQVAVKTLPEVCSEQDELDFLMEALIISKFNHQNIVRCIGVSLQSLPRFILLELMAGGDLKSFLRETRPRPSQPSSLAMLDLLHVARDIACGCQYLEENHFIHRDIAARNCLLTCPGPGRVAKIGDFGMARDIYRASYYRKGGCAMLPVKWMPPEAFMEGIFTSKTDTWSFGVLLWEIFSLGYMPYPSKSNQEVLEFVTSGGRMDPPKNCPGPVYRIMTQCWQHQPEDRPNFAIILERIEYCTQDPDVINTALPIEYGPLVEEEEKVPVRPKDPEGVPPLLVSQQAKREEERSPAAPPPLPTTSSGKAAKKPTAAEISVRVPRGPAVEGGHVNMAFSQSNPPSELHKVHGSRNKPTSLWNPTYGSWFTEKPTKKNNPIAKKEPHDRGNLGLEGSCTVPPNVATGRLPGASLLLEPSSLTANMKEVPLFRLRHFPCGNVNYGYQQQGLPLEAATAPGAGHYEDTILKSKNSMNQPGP

| Compound | IC50 [1] [µM] | IC50 [2] [µM] | IC50 (Ephrin type-B receptor 4) [µM] | IC50 [3] [µM] | IC50 [4] [µM] | IC50 [5] [µM] | IC50 [6] [µM] | IC50 [7] [µM] | IC50 [8] [µM] | IC50 [9] [µM] | IC50 (Aurora kinase A) [µM] | IC50 [10] [µM] | IC50 [11] [µM] | IC50 [12] [µM] | IC50 [13] [µM] | IC50 [14] [µM] | IC50 (Ephrin type-A receptor 4) [µM] | IC50 [15] [µM] | IC50 [16] [µM] | IC50 [17] [µM] | also measured |
| --- | --- | --- | --- | --- | --- | --- | --- | --- | --- | --- | --- | --- | --- | --- | --- | --- | --- | --- | --- | --- | --- |
| COc1cc(O)c2c(c1)CCC[C@H](O)CC(=O)/C=C\C[C@H](C)OC2=O | 0.763 | 6.4 | 7.4 | 0.673 | 4.7 | 0.15 | 0.00723 | 7.2 | 4.4 | 0.0058 | > 10 | > 10 | > 10 | > 10 | > 10 | > 10 | > 10 | > 10 | > 10 | > 10 | IC50 [18]: > 10 µM; IC50 [19]: > 10 µM; IC50 (Insulin receptor): > 10 µM; IC50 [20]: > 10 µM; IC50 [21]: > 10 µM; IC50 [22]: > 10 µM; IC50 [23]: > 10 µM; IC50 [24]: > 10 µM; IC50 [25]: > 10 µM; IC50 [26]: > 10 µM; IC50 [27]: > 10 µM; IC50 [28]: > 10 µM; IC50 [29]: > 10 µM |
| COc1cc(O)c2c(c1)CCCCCC(=O)/C=C\C[C@H](C)OC2=O | 3.5 | > 10 | > 10 | > 10 | > 10 | > 10 | 0.095 | > 10 | > 10 | 0.17 | – | – | – | – | – | – | – | – | – | – | IC50 [30]: 6.84 µM; IC50 [31]: > 10 µM |
| COc1cc(O)c2c(c1)CCC[C@H](O)CC(=O)/C=C/C[C@H](C)OC2=O | > 10 | > 10 | > 10 | 7.6 | > 10 | – | 0.18 | > 10 | > 10 | 0.19 | – | – | – | – | – | – | – | – | – | – | – |
| COc1cc(O)c2c(c1)/C=C/C[C@H](O)[C@H](O)C(=O)/C=C\C[C@H](C)OC2=O | – | – | – | – | – | – | – | – | – | – | – | – | – | – | – | – | – | – | – | – | t1/2 (Plasma [32]): 20 min; t1/2 (Blood): 20 min; Stability (Plasma [33]): 50% |
| COc1cc(O)c2c(c1)CCC[C@H](O)[C@H](O)C(=O)/C=C\C[C@H](C)OC2=O | 0.763 | 0.95 | > 10 | 0.303 | 6.2 | – | 0.00238 | > 10 | 4.1 | 0.002 | > 10 | > 10 | > 10 | > 10 | > 10 | > 10 | > 10 | > 10 | > 10 | > 10 | IC50 [30]: 0.015 µM; IC50 [31]: 0.64 µM; IC50 [34]: > 10 µM; IC50 [18]: > 10 µM; IC50 [19]: > 10 µM; IC50 (Insulin receptor): > 10 µM; IC50 [20]: > 10 µM; IC50 [21]: > 10 µM; IC50 [22]: > 10 µM; IC50 [23]: > 10 µM; IC50 [24]: > 10 µM; IC50 [25]: > 10 µM; IC50 [26]: > 10 µM; IC50 [27]: > 10 µM; IC50 [28]: > 10 µM; IC50 [35]: 0.057 µM; degraded at 24 h [36]: < 1%; IC50 [29]: > 10 µM |
